Source: ChEMBL document CHEMBL4196194, “De Novo Design of α-Helical Lipopeptides Targeting Viral Fusion Proteins: A Promising Strategy for Relatively Broad-Spectrum Antiviral Drug Discovery” (J Med Chem, 2018)
Active and inactive are the calls of the source. The calls are words filed in the database; no cut-off is given here. Where a SMILES comes first, the peptide text is derived from it. [ ]: non-standard residue; d: D form. The star is where a group is joined. Palmitoyl = CCCCCCCCCCCCCCCC(=O)*; βAla = NCCC(=O)O

Columns and labels:
[1] = Inhibition of MERS-CoV spike protein-mediated cell-cell fusion in 293T/MERS/EGPF cells assessed as reduction in cell fusion incubated for 4 hrs by inverted fluorescence microscopy; assay type: cell-based, Middle East respiratory syndrome-related coronavirus
Outline: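 Huh-7 cells expressing DPP4 plated 5 × 10^4/well, 5 h at 37 °C; serially diluted peptide added, then 293T cells carrying MERS-CoV S and EGFP (or EGFP-only control cells), 1 × 10^4/well. After 4 h coculture at 37 °C, fused and unfused effector cells counted by fluorescence microscopy.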

[2] = Cytotoxicity in human HuH7 cells assessed as reduction in cell viability incubated for 48 hrs by CCK8 assay; assay type: cell-based, Huh-7
Outline: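 Huh-7 cells (1 × 10^5 cells/mL suspension seeded) grown 12 h at 37 °C, 5% CO2, then serially diluted peptide added for 48 h; untreated blank and Triton X-100 controls. CCK-8 added for 2 h, absorbance at 450 nm.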

[3] = Cytotoxicity in MDCK cells assessed as reduction in cell viability incubated for 72 hrs by cell-titer-Glo cell viability assay; assay type: cell-based, Canis lupus familiaris; settings: dog
Lipid bilayer = experiment: Binding affinity to POPC LUV liposome system at 15 uM
Outline: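 Isothermal titration calorimetry at 25 °C. POPC large unilamellar vesicles (13 mM in the syringe) were titrated into peptide in the cell (15 μM) over 20 injections, 120 s apart, with stirring at 750 rpm. The binding constant was derived from the heat released during peptide–lipid binding.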

[4] = system: Middle East respiratory syndrome-related coronavirus; experiment: Antiviral activity against MERS-CoV pseudovirus infected in human HuH7 cells treated with 30 mins pre-treated pseudovirus/compopund mixture and measured after 48 hrs by luciferase reporter assay; assay type: functional, organism-based
Outline: (§1)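 Serially diluted peptide premixed with MERS-CoV pseudovirus 30 min at 37 °C, then added to Huh-7 cells; medium replaced at 12 h postinfection and cells cultured a further 48 h at 37 °C before luciferase read-out.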

Influenza A virus = experiment: Antiviral activity against Influenza A virus (A/Puerto Rico/8/1934(H1N1)) infected in HEK293T cells assessed as inhibition of viral replicon activity up to 40 uM incubated for 30 hrs by dual-Glo luciferase assay; assay type: functional, organism-based
Outline: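 HEK293T cells (2.5 × 10^4/well) transfected with plasmids for NP, PB1, PB2, PA plus p0LN-S-Luc firefly and pRL-SV40 Renilla reporters; serially diluted compound added 6 h post-transfection, luciferase read after 30 h by Dual-Glo. Activity = firefly/Renilla ratio; % inhibition normalized to positive and negative controls, curve-fitted; three independent measurements.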

[5] = system: Middle East respiratory syndrome-related coronavirus; experiment: Antiviral activity against MERS-CoV pseudovirus infected in human HuH7 cells treated with 30 mins pre-treated pseudovirus/compopund mixture up to 40 uM and measured after 48 hrs by luciferase reporter assay; assay type: functional, organism-based; outline: as §1

CCCCCCCCCCCCCCCC(=O)NCCCC[C@H](NC(=O)CCNC(=O)[C@H](CCCCN)NC(=O)[C@H](CCCCN)NC(=O)[C@H](CO)NC(=O)[C@H](Cc1ccccc1)NC(=O)[C@H](CCC(=O)O)NC(=O)[C@H](CCC(=O)O)NC(=O)[C@H](Cc1ccccc1)NC(=O)[C@H](CCCCN)NC(=O)[C@H](CCCCN)NC(=O)[C@H](CO)NC(=O)[C@H](Cc1ccccc1)NC(=O)[C@H](CCC(=O)O)NC(=O)[C@H](CCC(=O)O)NC(=O)[C@H](Cc1ccccc1)NC(=O)[C@H](CCCCN)NC(=O)[C@H](CCCCN)NC(=O)[C@H](CO)NC(=O)[C@H](Cc1ccccc1)NC(=O)[C@H](CCC(=O)O)NC(=O)[C@H](CCC(=O)O)NC(=O)[C@H](Cc1ccccc1)NC(=O)[C@H](CCCCN)NC(=O)[C@H](CCCCN)NC(=O)[C@H](CO)NC(=O)[C@H](Cc1ccccc1)NC(=O)[C@H](CCC(=O)O)NC(=O)[C@H](CCC(=O)O)NC(=O)[C@H](Cc1ccccc1)NC(=O)[C@H](CCCCN)NC(=O)[C@H](CCCCN)NC(=O)[C@H](CO)NC(=O)[C@H](Cc1ccccc1)NC(=O)[C@H](CCC(=O)O)NC(=O)[C@H](CCC(=O)O)NC(=O)[C@H](Cc1ccccc1)NC(C)=O)C(N)=O (Ac-FEEFSKKFEEFSKKFEEFSKKFEEFSKKFEEFSKK[βAla]K(Palmitoyl)-NH2)
EC50 [1]: 3.11 µM
CC50 at 48 h [2]: > 100 µM

CCCCCCCCCCCCCCCC(=O)NCCCC[C@H](NC(=O)CCNC(=O)[C@H](CCCCN)NC(=O)[C@H](CCCCN)NC(=O)[C@H](Cc1ccc(O)cc1)NC(=O)[C@@H](NC(=O)[C@H](CCC(=O)O)NC(=O)[C@H](CCC(=O)O)NC(=O)[C@@H](NC(=O)[C@H](CCCCN)NC(=O)[C@H](CCCCN)NC(=O)[C@H](Cc1ccc(O)cc1)NC(=O)[C@@H](NC(=O)[C@H](CCC(=O)O)NC(=O)[C@H](CCC(=O)O)NC(=O)[C@@H](NC(=O)[C@H](CCCCN)NC(=O)[C@H](CCCCN)NC(=O)[C@H](Cc1ccc(O)cc1)NC(=O)[C@@H](NC(=O)[C@H](CCC(=O)O)NC(=O)[C@H](CCC(=O)O)NC(=O)[C@@H](NC(=O)[C@H](CCCCN)NC(=O)[C@H](CCCCN)NC(=O)[C@H](Cc1ccc(O)cc1)NC(=O)[C@@H](NC(=O)[C@H](CCC(=O)O)NC(=O)[C@H](CCC(=O)O)NC(=O)[C@@H](NC(=O)[C@H](CCCCN)NC(=O)[C@H](CCCCN)NC(=O)[C@H](Cc1ccc(O)cc1)NC(=O)[C@@H](NC(=O)[C@H](CCC(=O)O)NC(=O)[C@H](CCC(=O)O)NC(=O)[C@@H](NC(C)=O)[C@@H](C)CC)[C@@H](C)CC)[C@@H](C)CC)[C@@H](C)CC)[C@@H](C)CC)[C@@H](C)CC)[C@@H](C)CC)[C@@H](C)CC)[C@@H](C)CC)[C@@H](C)CC)C(N)=O (Ac-IEEIYKKIEEIYKKIEEIYKKIEEIYKKIEEIYKK[βAla]K(Palmitoyl)-NH2)
CC50 at 72 h [3]: > 100 µM

CC[C@H](C)[C@H](NC(C)=O)C(=O)N[C@@H](CCC(=O)O)C(=O)N[C@@H](CCC(=O)O)C(=O)N[C@H](C(=O)N[C@@H](CCC(N)=O)C(=O)N[C@@H](CCCCN)C(=O)N[C@@H](CCCCN)C(=O)N[C@H](C(=O)N[C@@H](CCC(=O)O)C(=O)N[C@@H](CCC(=O)O)C(=O)N[C@H](C(=O)N[C@@H](CCC(N)=O)C(=O)N[C@@H](CCCCN)C(=O)N[C@@H](CCCCN)C(=O)N[C@H](C(=O)N[C@@H](CCC(=O)O)C(=O)N[C@@H](CCC(=O)O)C(=O)N[C@H](C(=O)N[C@@H](CCC(N)=O)C(=O)N[C@@H](CCCCN)C(=O)N[C@@H](CCCCN)C(=O)N[C@H](C(=O)N[C@@H](CCC(=O)O)C(=O)N[C@@H](CCC(=O)O)C(=O)N[C@H](C(=O)N[C@@H](CCC(N)=O)C(=O)N[C@@H](CCCCN)C(=O)N[C@@H](CCCCN)C(=O)N[C@H](C(=O)N[C@@H](CCC(=O)O)C(=O)N[C@@H](CCC(=O)O)C(=O)N[C@H](C(=O)N[C@@H](CCC(N)=O)C(=O)N[C@@H](CCCCN)C(=O)N[C@@H](CCCCN)C(=O)NCCC(=O)N[C@@H](CCCCNC(C)=O)C(N)=O)[C@@H](C)CC)[C@@H](C)CC)[C@@H](C)CC)[C@@H](C)CC)[C@@H](C)CC)[C@@H](C)CC)[C@@H](C)CC)[C@@H](C)CC)[C@@H](C)CC (Ac-IEEIQKKIEEIQKKIEEIQKKIEEIQKKIEEIQKK[βAla]K(Ac)-NH2)
Activity (Lipid bilayer): inactive
Activity [4]: inactive
inhibition (Influenza A virus): inactive
Activity [5]: inactive

CCCCCCCCCCCCCCCC(=O)NCCCC[C@H](NC(=O)CCNC(=O)[C@H](CCCCN)NC(=O)[C@H](CCCCN)NC(=O)[C@H](CO)NC(=O)[C@@H](NC(=O)[C@H](CCC(=O)O)NC(=O)[C@H](CCC(=O)O)NC(=O)[C@@H](NC(=O)[C@H](CCCCN)NC(=O)[C@H](CCCCN)NC(=O)[C@H](CO)NC(=O)[C@@H](NC(=O)[C@H](CCC(=O)O)NC(=O)[C@H](CCC(=O)O)NC(=O)[C@@H](NC(=O)[C@H](CCCCN)NC(=O)[C@H](CCCCN)NC(=O)[C@H](CO)NC(=O)[C@@H](NC(=O)[C@H](CCC(=O)O)NC(=O)[C@H](CCC(=O)O)NC(=O)[C@@H](NC(=O)[C@H](CCCCN)NC(=O)[C@H](CCCCN)NC(=O)[C@H](CO)NC(=O)[C@@H](NC(=O)[C@H](CCC(=O)O)NC(=O)[C@H](CCC(=O)O)NC(=O)[C@@H](NC(=O)[C@H](CCCCN)NC(=O)[C@H](CCCCN)NC(=O)[C@H](CO)NC(=O)[C@@H](NC(=O)[C@H](CCC(=O)O)NC(=O)[C@H](CCC(=O)O)NC(=O)[C@@H](NC(C)=O)[C@@H](C)CC)[C@@H](C)CC)[C@@H](C)CC)[C@@H](C)CC)[C@@H](C)CC)[C@@H](C)CC)[C@@H](C)CC)[C@@H](C)CC)[C@@H](C)CC)[C@@H](C)CC)C(N)=O (Ac-IEEISKKIEEISKKIEEISKKIEEISKKIEEISKK[βAla]K(Palmitoyl)-NH2)
CC50 at 72 h [3]: > 100 µM
